Results taken from PMC2903386 (The Journal of Biological Chemistry, 2010).
Non-standard residues stand in square brackets, D forms with d. Residues, ends and D or L forms follow the SMILES beside them. *: point of attachment. X1 = CC[N+]1=C(C=CC=CC=C2N(CCCCCC(=O)NCCN3C(=O)CC(*)C3=O)c3ccc(S(=O)(=O)O)cc3C2(C)C)C(C)(C)c2cc(S(=O)(=O)[O-])ccc21; Ahx = NCCCCCC(=O)O

Assays:
[1] = Cleavage of Cy5-labeled ACPPs by tumor tissue extract; type: in vitro ADME, mouse; details: 5 μM purified Cy5-labeled peptide, 2% tumor extract, 37 °C, 2 h, 16% Tricine gel
Summary of the method: (§1)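 Fresh mouse tissue was gently homogenized in PBS on ice and spun at 14,000 × g for 1 min; the supernatant was used. 5 μM purified Cy5-labeled test peptide was incubated with 2% liver or tumor extract in PBS containing ZnCl2 at 37 °C for 2 h. Cleaved and uncleaved peptide were resolved on 16% Tricine gels and imaged by fluorescence.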

[2] = Tumor standardized uptake value; type: in vivo; details: PyMT, mouse, iv, 10 nmol
PyMT mammary tumors = assay: Fluorescence imaging contrast in PyMT tumor-bearing mice; type: in vivo, mouse; details: PyMT mice, fluorescence imaging 6 h after injection of 10 nmol
Summary of the method: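 PyMT transgenic mice bearing spontaneous mammary tumors were anesthetized with ketamine 80 mg/kg plus midazolam 5 mg/kg (1:1) and weighed. They were injected via the tail vein with Cy5 peptide: free peptide 100 μl of 100 μM (10 nmol) or albumin-reactive peptide 100 μl of 30 μM (3 nmol). Maestro imaging (ex 640 ± 24 nm, em >700 nm) was done at 6 h or 48 h, comparing tumor with adjacent normal tissue.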

[3] = Cleavage of Cy5-labeled ACPP by liver tissue extract; type: in vitro ADME, mouse; details: 5 μM purified Cy5-labeled peptide, 2% liver extract, 37 °C, 2 h, 16% Tricine gel
Summary of the method: as §1

plasmin = plasmin (Homo sapiens, UniProt P00747); assay: Cleavage by purified plasmin; type: in vitro ADME; details: 5 μM purified Cy5-labeled peptide, 50 nM plasmin, 37 °C, 2 h, 16% Tricine gel
Sequence of plasmin (P00747 581-810 limits assumed): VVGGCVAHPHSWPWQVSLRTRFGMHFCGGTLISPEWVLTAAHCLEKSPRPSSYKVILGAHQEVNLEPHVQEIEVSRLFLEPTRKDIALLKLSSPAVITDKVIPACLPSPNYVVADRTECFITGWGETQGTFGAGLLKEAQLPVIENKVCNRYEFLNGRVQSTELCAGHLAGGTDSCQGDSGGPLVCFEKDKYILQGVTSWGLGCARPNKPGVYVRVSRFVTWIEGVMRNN
Sequence of plasmin (P00747 97-580 partner limits assumed): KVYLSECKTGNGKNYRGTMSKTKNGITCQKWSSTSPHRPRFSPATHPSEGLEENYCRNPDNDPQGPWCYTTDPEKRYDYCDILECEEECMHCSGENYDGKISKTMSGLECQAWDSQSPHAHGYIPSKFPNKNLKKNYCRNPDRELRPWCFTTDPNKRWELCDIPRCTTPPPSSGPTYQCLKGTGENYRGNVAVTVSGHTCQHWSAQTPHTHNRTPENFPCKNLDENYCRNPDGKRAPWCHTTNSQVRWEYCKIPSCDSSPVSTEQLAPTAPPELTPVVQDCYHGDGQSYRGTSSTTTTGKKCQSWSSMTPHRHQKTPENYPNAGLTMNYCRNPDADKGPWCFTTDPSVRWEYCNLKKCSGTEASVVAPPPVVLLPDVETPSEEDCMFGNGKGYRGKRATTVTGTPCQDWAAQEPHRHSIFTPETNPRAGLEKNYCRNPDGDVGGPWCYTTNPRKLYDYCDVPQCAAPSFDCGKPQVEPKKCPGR
Summary of the method: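 Plasmin at 50 nM was incubated with 5 μM purified Cy5-labeled test peptide at 37 °C for 2 h, run alongside 2% tumor, liver or kidney extract digests. Products were resolved on 16% Tricine acrylamide gels and detected by Cy5 fluorescence imaging.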

CC[N+]1=C(C=CC=CC=C2N(CCCCCC(=O)NCCN3C(=O)CC(SC[C@@H](NC(=O)[C@@H](CCCNC(=N)N)NC(=O)[C@@H](CCCNC(=N)N)NC(=O)[C@@H](CCCNC(=N)N)NC(=O)[C@@H](CCCNC(=N)N)NC(=O)[C@@H](CCCNC(=N)N)NC(=O)[C@@H](CCCNC(=N)N)NC(=O)[C@@H](CCCNC(=N)N)NC(=O)[C@@H](CCCNC(=N)N)NC(=O)[C@@H](CCCNC(=N)N)NC(=O)[C@H](CC(C)C)NC(=O)[C@H](CCCCNC(C)=O)NC(=O)[C@H](CC(C)C)NC(=O)[C@H](CCC(N)=O)NC(=O)[C@H](CC(C)C)NC(=O)[C@H](CCCNC(=N)N)NC(=O)CCCCCNC(=O)[C@@H](CCC(=O)O)NC(=O)[C@@H](CCC(=O)O)NC(=O)[C@@H](CCC(=O)O)NC(=O)[C@@H](CCC(=O)O)NC(=O)[C@@H](CCC(=O)O)NC(=O)[C@@H](CCC(=O)O)NC(=O)[C@@H](CCC(=O)O)NC(=O)[C@@H](CCC(=O)O)NC(=O)[C@H](N)CCC(=O)O)C(N)=O)C3=O)c3ccc(S(=O)(=O)O)cc3C2(C)C)C(C)(C)c2cc(S(=O)(=O)[O-])ccc21 (some centres unmarked) [RLQLK(Ac)L ACPP] (H-[dE][dE][dE][dE][dE][dE][dE][dE][dE][Ahx]RLQLK(Ac)L[dR][dR][dR][dR][dR][dR][dR][dR][dR][dC](X1)-NH2)
cleavage by tumor extracts, comparison with parent (in words) [1]: efficiently cleaved | SUV at 6 h [2]: 0.48 ± 0.04 SUV | Tumor to non-tumor contrast, free peptide (PyMT mammary tumors): less than 3 fold | cleavage by liver tissue extract compared with parent RLQLKL ACPP (in words) [3]: significantly reduced | cleavage by plasmin (in words) (plasmin): not cleaved
